# From paper PMC7032090 (Asian Journal of Pharmaceutical Sciences, 2019)
# What was measured:
# In vivo pharmacokinetics = test: In vivo pharmacokinetics; design: species or system Sprague-Dawley rats; conditions: 8 mg/kg
# Method in brief: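 Male Sprague-Dawley rats (200–220 g), 5 per group. Oral dosing was 20 mg/kg 5-FU equivalent; one group received 5-FU iv at 8 mg/kg for absolute bioavailability. Plasma was collected at set times. Samples were precipitated with methanol plus internal standard, dried under nitrogen at 37 °C and reconstituted in methanol:water 15:85. Prodrug and 5-FU were measured together by UPLC-MS/MS (C18, water/acetonitrile gradient, MRM).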
# Kunming mice = test: In vivo safety evaluation; conditions: 40 mg/kg intragastrically, 7 d continuous
# Method in brief: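 Male Kunming mice (18–22 g), nine in 3 groups, received PBS, 5-FU or test compound intragastrically at 40 mg/kg for 7 consecutive days. Duodenum, jejunum, ileum and colon (plus major organs) were fixed in 10% formalin, then embedded, dewaxed, stained and examined microscopically.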
# Caco-2 cells [1] = test: In vitro cytotoxicity; type: cell-based; conditions: for IC50: Homo sapiens, Caco-2, 48 h, read-out: IC50 Caco-2; for IC50 in Caco-2 cells, fold greater than 5-FU: MTT, 48 h
# Method in brief: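 Caco-2 cells seeded at 5 × 10^3 per well and grown 24 h. Cells were exposed to a concentration gradient of test compound for 48 h. Medium was replaced with 20% MTT medium for 4 h at 37 °C, then formazan was dissolved in DMSO for 15 min. Absorbance was read at 490 nm and IC50 calculated.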
# [2] = Chemical stability in different pH hydrochloride and phosphate buffers at 37 °C; type: physicochemical; conditions: for half-life at 80 µg/ml: hydrochloride or phosphate buffer (PBS); for T1/2: pH 6.8, 37 °C, 80 µg/ml
# Method in brief: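 Test compound at 80 µg/ml in pH 1.2, 6.8 or 7.4 solution, shaken at 37 °C. Samples were taken at 0, 0.083, 0.25, 0.5, 1, 2, 4, 8, 12, 24 and 48 h. Each sample was centrifuged at 13 000 rpm for 10 min and quantified by HPLC.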
# [3] = Enzymatic stability in rat hepatic homogenates; type: in vitro ADME; conditions: Sprague-Dawley, liver homogenate
# Method in brief: (§1)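 Matrices from Sprague-Dawley rats: plasma from orbital blood stored at −80 °C, and liver or intestine washed in saline, homogenised on ice at 1:3 tissue:saline, with cold-centrifuged supernatant used. Test compound at 80 µg/ml, shaken at 37 °C, sampled 0–48 h. Samples were quenched with methanol (1:3), vortexed 2 min and centrifuged 13 000 rpm for 10 min. Supernatant was analysed by HPLC.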
# Caco-2 monolayer = test: Caco-2 cell permeability; type: in vitro ADME; conditions: AP → BL transport
# Method in brief: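 Caco-2 cells seeded on Transwell inserts at 1 × 10^4 per well. After the first week, medium contained butyric acid up to 21 d, and monolayers with TEER above 300 Ω cm2 were used. Monolayers were washed with 37 °C HBSS and equilibrated for 30 min. Drug was added apically with HBSS basolaterally. BL was sampled with replacement at 5–120 min, with or without inhibitor (2.5 mM). Samples were analysed by UPLC-MS/MS and Papp calculated.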
# [4] = Enzymatic stability in rat intestinal homogenates; type: in vitro ADME; conditions: Sprague-Dawley, intestinal homogenate
# Method in brief: as §1
# [5] = Enzymatic stability in rat plasma; type: in vitro ADME; conditions: Sprague-Dawley
# Method in brief: as §1
# [6] = In situ single-pass intestinal perfusion study; type: in vivo, Sprague-Dawley (SD) rats; conditions: for absorption rate constant (Ka), fold higher than 5-FU / apparent permeability coefficient (Papp), fold higher than 5-FU: colon, 0.5 mM, rat
# Method in brief: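 Sprague-Dawley rats (220–240 g) were anaesthetised with 20% urethane, and ileum and colon segments were cannulated. Segments were pre-perfused with blank MES buffer for 20 min, then with test compound at 0.5 mM in MES buffer. Inlet and outlet perfusate were collected and weighed at set times. Samples were methanol-precipitated (1:3) and analysed by HPLC. Ka and Papp were derived from concentrations, volumes, segment radius and length, and flow rate.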
# Caco-2 cells [7] = test: Caco-2 cell uptake study; type: cell-based; conditions: for Uptake in untreated cells (without butyric acid induction): cells without induction vs butyric acid-treated; for Caco-2 uptake, fold higher than 5-FU: drug concentration 1 mM, uptake time 10 min, butyric acid-induced cells
# Method in brief: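 Caco-2 cells seeded in 24-well plates at 1 × 10^4 per well and grown 15 d. Medium was switched to butyric acid-containing medium on day 7 to induce MCT1. Uptake ran at 37 °C at set times and concentrations, with or without inhibitor at 2.5 mM. Cells were washed three times with cold PBS, collected in water and sonicated. Drug was measured by UPLC-MS/MS and normalised to BCA protein.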
# [8] = male, Sprague-Dawley, rat, plasma, iv
smiles,measurement,setting,value
"O=c1[nH]cc(F)c(=O)[nH]1 [5-FU, 5-Fluorouracil]",Fabs,"In vivo pharmacokinetics; i.v., rat (reference)",100%
same,Cmax,In vivo pharmacokinetics; [8],11200 ng/mL
same,Tmax,In vivo pharmacokinetics; [8],4.8 min
same,half-life,In vivo pharmacokinetics; [8],0.29 ± 0.06 h
same,"Intestinal histology (duodenum, jejunum, ileum, colon; H&E)",Kunming mice,"inflammatory cell infiltration occurred in the duodenum, jejunum and ileum tissues"
same,"Systemic histology (heart, liver, spleen, lung, kidney; H&E)",Kunming mice,"the liver cells were wrinkled, the nuclei were pyknotic"
same,IC50,Caco-2 cells [1],77.8 ± 1.11 µM
"O=C(O)CCCCC(=O)OCn1cc(F)c(=O)[nH]c1=O [HDA-5-FU, Hexanedioic acid mono-(5-fluoro-2,4-dioxo-3,4-dihydro-2H-pyrimidin-1-ylmethyl) ester]",half-life at 80 µg/ml,[2]; pH 1.2,38.3 ± 0.1 h
same,half-life at 80 µg/ml,[2]; pH 7.4,143 ± 36.8 h
same,T1/2,[2],No hydrolysis
same,half-life at 80 µg/ml,[3],9.7 ± 3 h
same,"membrane permeability AP → BL, fold greater than 5-FU",Caco-2 monolayer,8.5 fold
same,half-life at 80 µg/ml,[4],3.4 ± 0.2 h
same,half-life at 80 µg/ml,[5],19.7 ± 5.1 h
same,"absorption rate constant (Ka), fold higher than 5-FU",[6],1.1 fold
same,"apparent permeability coefficient (Papp), fold higher than 5-FU",[6],1.1 fold
same,Ka and Papp values on co-incubating with quercetin (MCT1 inhibitor),[6]; in situ perfusion with quercetin,significantly decreased
same,Uptake in untreated cells (without butyric acid induction),Caco-2 cells [7],significantly decreased
same,"Caco-2 uptake, fold higher than 5-FU",Caco-2 cells [7],2.2 fold
same,IC50,Caco-2 cells [1],500.8 ± 1.32 µM
same,"IC50 in Caco-2 cells, fold greater than 5-FU",Caco-2 cells [1],6.4 fold
"O=C(O)CCCCCCC(=O)OCn1cc(F)c(=O)[nH]c1=O [OA-5-FU, octanedioic acid mono-(5-fluoro-2,4-dioxo-3,4-dihydro-2H-pyrimidin-1-ylmethyl) ester]",half-life at 80 µg/ml,[2]; pH 1.2,36.8 ± 2.3 h
same,half-life at 80 µg/ml,[2]; pH 7.4,152 ± 13.1 h
same,T1/2,[2],No hydrolysis
same,half-life at 80 µg/ml,[3],< 0.25 h
same,"membrane permeability AP → BL, fold greater than 5-FU",Caco-2 monolayer,13.1 fold
same,half-life at 80 µg/ml,[4],1.2 ± 0.1 h
same,half-life at 80 µg/ml,[5],15.3 ± 1.1 h
same,"absorption rate constant (Ka), fold higher than 5-FU",[6],3.8 fold
same,"apparent permeability coefficient (Papp), fold higher than 5-FU",[6],3.3 fold
same,Uptake in untreated cells (without butyric acid induction),Caco-2 cells [7],significantly decreased
same,"Caco-2 uptake, fold higher than 5-FU",Caco-2 cells [7],5.5 fold
same,"Intestinal histology (duodenum, jejunum, ileum, colon; H&E)",Kunming mice,No significant toxicity
same,IC50,Caco-2 cells [1],317.7 ± 1.1 µM
same,"IC50 in Caco-2 cells, fold greater than 5-FU",Caco-2 cells [1],4.1 fold
